Source: PubChem
Compounds with a hit are over-represented: about 1.4% of the library has one in this group of screens.
HKDC1 inhibitor: HKDC1 (human) hexokinase inhibition; recombinant HKDC1, G6PDH/diaphorase resazurin coupled fluorescence; 0.16% of 340,000 active; AID 493160; inhibition, % at 20 µM; Q2TB90;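 active means inhibition above about 35% when tested at 20 µM, limit read from the data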;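 further: plate controls were DMSO wells with enzyme for no effect and DMSO wells lacking enzyme for full effect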
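Material: recombinant HKDC1 hexokinase; Amount: HKDC1 at 5 µg/mL; Medium: Tris pH 8.0 buffer with MgCl2, Tween-20, BSA, BME; Schedule: 90 min reaction incubation at room temperature, dark; Technique: coupled resazurin fluorescence, excitation 525 nm, emission 613 nm.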
APOBEC3G inh: blocks human APOBEC3G single-stranded DNA deamination | Q9HC16 | inhibition, % at 20 µM | recombinant A3G, ssDNA deamination FAM/TAMRA fluorescence | 0.28% of 330,000 active | AID 493012;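 active means inhibition of at least 40% at 20 µM, with no more than 30% in the related APOBEC3A deaminase screen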;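 further: plate controls were DMSO wells with A3G for no effect and wells lacking A3G enzyme for full effect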
Target sequence (Q9HC16 whole entry, looked up): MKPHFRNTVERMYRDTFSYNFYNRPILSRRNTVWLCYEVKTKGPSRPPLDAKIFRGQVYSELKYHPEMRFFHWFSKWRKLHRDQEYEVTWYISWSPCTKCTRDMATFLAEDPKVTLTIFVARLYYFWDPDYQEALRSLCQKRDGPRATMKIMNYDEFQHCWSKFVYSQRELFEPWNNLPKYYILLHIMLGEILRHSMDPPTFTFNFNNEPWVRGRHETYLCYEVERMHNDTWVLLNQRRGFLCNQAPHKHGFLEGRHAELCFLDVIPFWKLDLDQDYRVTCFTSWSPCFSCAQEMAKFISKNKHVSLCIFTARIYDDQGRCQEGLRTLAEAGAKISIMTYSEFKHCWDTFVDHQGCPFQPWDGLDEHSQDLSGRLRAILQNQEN
iPSC survival up: enhancers of human iPSC single-cell survival | hiPSC single-cell survival, ATPlite luminescence; 100% = ROCK inhibitor wells, 0% = DMSO | 0.044% of 360,000 active | survival enhancement, % at 20 µM; in the data active means survival enhancement above about 18%;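 further: cells exposed to compounds for 16 hours before the ATP read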
APOBEC3A inh: human APOBEC3A DNA deaminase inhibition | 0.41% of 330,000 active | inhibition, % at 20 µM | AID 493011 | recombinant A3A, FAM/TAMRA ssDNA deamination fluorescence;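 active means at least 40% inhibition at 20 µM here, with at most 30% in a related deaminase screen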;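 further: plate controls were A3A with DMSO for no effect and wells lacking A3A enzyme for full effect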
PfG6PD inh: PfG6PD (Plasmodium falciparum) enzyme inhibition | inhibition, % at 20 µM | PfGluPho enzyme, NADPH resazurin-diaphorase fluorescence | 0.78% of 350,000 active;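 active means inhibition reaching at least a set limit at 20 µM in the primary screen, cut at about 59% in these data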;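 further: 0% = DMSO wells with substrate and 100% = DMSO wells lacking glucose-6-phosphate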
APOBEC3G confirm: APOBEC3G (human) deaminase inhibition, confirmed. shares compounds with APOBEC3G inh. recombinant A3G ssDNA deaminase, UDG/FAM-TAMRA fluorescence. inhibition, % at 20 µM. 72% of 890 active;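 active means inhibition reaching a set limit in any replicate at 20 µM, the limit being 80% of the first screen's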
UDG A3G counter: counter-screen for APOBEC3G inhibitors: E. coli UDG; shares compounds with APOBEC3G inh; UDG counterscreen, FAM/TAMRA oligo fluorescence; inhibition, % at 20 µM; 710 tested, under 10 active;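 active means compounds giving 40% or more inhibition at 20 µM in any one of the three replicates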;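 further: plate controls were DMSO wells with UDG and oligo for no effect and DMSO wells lacking both for full effect; inhibitors lower the FAM signal released by uracil excision and alkaline cleavage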
Target sequence (P12295 whole entry, looked up): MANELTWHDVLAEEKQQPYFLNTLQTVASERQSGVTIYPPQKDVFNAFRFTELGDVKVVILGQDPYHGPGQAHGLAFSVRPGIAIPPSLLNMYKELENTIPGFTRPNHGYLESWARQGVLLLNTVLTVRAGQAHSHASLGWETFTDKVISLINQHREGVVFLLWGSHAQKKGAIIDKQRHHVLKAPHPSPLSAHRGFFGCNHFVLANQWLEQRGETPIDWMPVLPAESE
HKDC1 act conf: confirmation of human HKDC1 activators | shares compounds with HKDC1 inhibitor | recombinant HKDC1, G6PDH/diaphorase resazurin fluorescence; active compounds read low | inhibition, % at 20 µM | 14% of 740 active | AID 504708;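 active means inhibition at or below a set negative limit, negative inhibition meaning the enzyme was activated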
PfG6PD confirm: PfG6PD inhibition, single-dose confirmed; inhibition, % at 20 µM; recombinant PfGluPho, NADPH-diaphorase-resazurin fluorescence; 34% of 2,400 active; shares compounds with PfG6PD inh;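 active means inhibition of at least 50% at 20 µM in any single replicate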;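 further: 0% = DMSO with substrate and 100% = DMSO lacking glucose-6-phosphate substrate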
Diaphorase 10uM: diaphorase inhibition or oxidation at 10 uM NADPH. shares compounds with PfG6PD inh. 39% of 820 active. inhibition, % at 20 µM. diaphorase-coupled resazurin reduction, fluorescence, NADPH 10 uM;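 active means average inhibition reaching 50% or more with the compound at 20 µM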;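 further: resorufin red fluorescence formed as diaphorase reduces resazurin using NADPH; 0% = DMSO with enzyme and 100% = DMSO without enzyme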
Diaph ctr 30uM: inhibits diaphorase or oxidizes, flagging false PfG6PD hits; shares compounds with PfG6PD inh; inhibition, % at 20 µM; AID 504863; Diaphorase/resazurin coupled assay, resorufin fluorescence, 30 uM NADPH; 29% of 820 active;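 active means inhibition averaging 50% or more, tested at 20 µM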;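 further: 0% = DMSO with enzyme and 100% = DMSO wells lacking diaphorase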
* marks the source's active call; other numbers are inactive results; · = no result shown; ! = a repeat was not active.

SMILES	HKDC1 inhibitor	APOBEC3G inh	iPSC survival up	APOBEC3A inh	PfG6PD inh	APOBEC3G confirm	UDG A3G counter	PfG6PD confirm	others
Cc1ccc(SSc2cc(C)ccc2N)c(N)c1	-44	79*	-2	2	64*	86*	·	42	HKDC1 act conf=-21
Cc1ccccc1S(=O)(=O)c1c(C)cc(C)n(CC(C)C)c1=O	71*	-2	2	0	-13	·	·	·	HKDC1 act conf=-6
c1cncc(-c2nn3c(Cn4cnc5ccccc54)nnc3s2)c1	-15	53*	-1	-1	65*	13	3	28
CC(C)(C)NC(=O)c1cc(C(C)(C)C)c(O)c(C(C)(C)C)c1	1	0	-1	4	8	·	·	·
CCN1CCN(c2cc3c(nn2)Oc2ccccc2N3C)CC1	-44	-2	3	0	-9	·	·	·	HKDC1 act conf=-4
Cc1[nH]c(=S)c(C#N)c2c1CCCC2	10	50*	0	-5	81*	83*	-2	38
Nc1nc2cc(S(=O)(=O)N3CCOCC3)ccc2o1	-15	46*	-4	2	69*	43*	-5	25
CC12CCC(=O)C=C1C(F)CC1C2C(O)CC2(C)C1CCC2(O)C(=O)CO (stereo not drawn)	-5	·	0	·	-13	·	·	·
Cc1cc(NC(=O)c2ccc3[nH]c(C)c(C)c3c2)ccn1	-4	-3	2	-1	46	·	·	·
COc1cc(N=c2ssnc2Cl)c(OC)cc1Cl	-46	67*	5	2	105*!	82*	-3	64*	HKDC1 act conf=-57*;Diaphorase 10uM=-15;Diaph ctr 30uM=-18
O=C(Nc1ccc(N2CCOCC2)c(S(=O)(=O)Nc2ccc(Cl)cc2)c1)c1cnccn1	-7	46*	-1	0	73*	60*	-3	18
Cc1ccc(C2(C)NC(=O)N(CC(=O)Nc3nc(-c4ccccn4)cs3)C2=O)cc1 (stereo not drawn)	8	56*	0	2	72*	67*	0	36
COc1ccc(/C=C/C(=O)c2ccc([N+](=O)[O-])o2)cc1OC	32	-3	·	-2	77*	·	·	·	HKDC1 act conf=6
O=C(NNC(=O)c1cccnc1)NC1CCCCC1	-60	-8	-2	-2	-1	·	·	·	HKDC1 act conf=-25
O=[N+]([O-])c1ccc(NC2CCN(Cc3ccccc3)CC2)c([N+](=O)[O-])c1	3	0	-1	-5	-8	·	·	·
N#CC(C#N)=C1SC(=Nc2ccccc2)C(=Nc2ccccc2)N1c1ccccc1	-86	·	4	·	29	·	·	·	HKDC1 act conf=-32
CN(C)c1cccc2c1c(NC(=O)Nc1ccccc1)nn2C	17	-9	-1	-10	39	·	·	·
CN=c1nc(-c2ccccc2)n(-c2ccccc2)s1	5	79*	0	-2	121*	96*	-3	111*	Diaphorase 10uM=-12;Diaph ctr 30uM=3
CC(=O)Nc1ccc(NC(=O)CSc2nnc(NC(=O)c3ccccc3F)s2)cc1	·	·	-4	·	-9	·	·	·
CC(=O)N1CCc2cc(NC(=O)C3(C)CCN3Cc3ccccc3OC(F)F)ccc21 (stereo not drawn)	·	·	2	·	·	·	·	·
O=C(N/N=C/c1ccc(-c2ccc(S(=O)(=O)Nc3ncccn3)cc2)o1)c1cc2ccccc2cc1O	33	38	7	21	-53	·	·	·	HKDC1 act conf=-22
c1ccc(SSc2ccccn2)nc1	-2	64*	0	-4	68*	88*	-4	58*	Diaphorase 10uM=-24;Diaph ctr 30uM=-27
COC1=C(OC)C(=O)C(Sc2ccc3ccccc3c2)=CC1=O	71*	·	4	·	128*	·	·	106*	HKDC1 act conf=71;Diaphorase 10uM=82*;Diaph ctr 30uM=38
CC(=O)Nc1ccc(S(=O)(=O)NNc2cccc(C)c2)cc1	-2	61*	2	3	76*	62*	-3	45*	Diaphorase 10uM=-10;Diaph ctr 30uM=4
O=C(CCCCC(=O)Sc1ccccc1)Sc1ccccc1	39*	·	0	·	-6	·	·	·	HKDC1 act conf=-4
SMILES	HKDC1 inhibitor	APOBEC3G inh	iPSC survival up	APOBEC3A inh	PfG6PD inh	APOBEC3G confirm	UDG A3G counter	PfG6PD confirm	others
CCN(CC)c1ccc(NC(=O)c2ccccn2)cc1S(=O)(=O)Nc1ccccc1OC	-8	56*	0	3	60*	51*	-3	18
Cc1cc(Cl)ccc1N=c1ssnc1Cl	-37	61*	4	2	79*	62*	-4	29
O=C(O)c1ccccc1C(=O)Nc1n[nH]c(=S)s1	-13	64*	0	2	72*	44*	-2	34
CCOC(=O)c1c(C)[nH]c(C(=O)N2CCC(C(=O)OCC)CC2)c1C	-10	-6	0	-3	-8	·	·	·
COc1ccc(CCC(=O)O)c(C(CC(=O)O)C(=O)O)c1OS(=O)(=O)c1ccc(C)cc1 (stereo not drawn)	·	·	1	·	-2	·	·	·
O=c1c2cc(F)ccc2sn1-c1ccc(F)cc1	8	72*	-2	-2	113*	78*	1	106*	Diaphorase 10uM=-12;Diaph ctr 30uM=-13
O=C1c2cccc(O)c2C(=O)c2c(O)cccc21	·	-1	·	6	·	·	·	·
O=C(CCC(=O)Nc1ccccc1Cl)NN=C1CCCC1	-7	-1	0	0	-3	·	·	·
CC(C)Cn1c(N)c(C(=O)CSc2nnc(C3CC3)n2C2CC2)c(=O)n(C)c1=O	-4	-12	0	-1	5	·	·	·
N#CC(C#N)=c1ccc2c(c1)N1C3=C(CCCC3)CC3CCCCC31N=2 (stereo not drawn)	39*	1	0	1	46	·	·	·	HKDC1 act conf=-9
c1ccc(-c2nn3c(Cn4nnc5ccccc54)nnc3s2)cc1	-11	46*	6	1	75*	41*	-4	33
COc1ccc(NC(=O)c2cc3ccccc3cc2O)cc1	38*	-2	-1	-6	70*	·	·	28	HKDC1 act conf=-13
Cc1onc(-c2ccccc2)c1C(=O)NNC(=S)NC(=O)/C=C/c1cccs1	-57	1	-2	2	-44	·	·	·	HKDC1 act conf=-23
O=C(NCCNC(=O)c1cccnc1)c1ccc(Br)cc1	-5	-5	0	0	-2	·	·	·
